Tests used:
[1] = target: T1, Sodium-dependent dopamine transporter (Rattus norvegicus, UniProt P23977); test: Reuptake inhibition at the dopamine transporter labeled with radioligand [3H]dopamine on synaptosomes obtained from rat caudate.; type: functional, subcellular, Brain
In short: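 Rat caudate synaptosomes (10% sucrose homogenate, 1000g supernatant). [3H]DA at 5 nM final in Krebs-phosphate buffer pH 7.4 with ascorbic acid and 50 μM pargyline. Incubated 15 min at 25 °C. Nonspecific uptake defined with 1 μM GBR 12909. Filtered over GF/B filters and counted. IC50 reported.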

[2] = target: T1, Sodium-dependent dopamine transporter; test: Binding affinity at the dopamine transporter using [125I]RTI-55 in rat caudate membranes.; type: cell membranes
In short: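 [125I]RTI-55 at 0.01 nM (SA 2200 Ci/mmol). […] Incubated in triplicate 18–24 h at 4 °C to equilibrium. Filtered over PEI-presoaked GF/B filters. Eight-point inhibition curves spanning 90% to 10% of control. IC50 reported.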

[3] = target: T2, Monoamine transporters; serotonin & dopamine (Rattus norvegicus) (UniProt P31652+P23977); test: Ratio of reuptake inhibition of 5-HT with respect to DA; type: functional
[4] = target: T2, Monoamine transporters; serotonin & dopamine (Rattus norvegicus); test: Ratio of binding affinity on SERT with respect to DA; type: protein assay
[5] = target: Sodium-dependent dopamine transporter (Rattus norvegicus) (UniProt P23977); test: Ratio of reuptake inhibition on DA with respect to binding affinity of DA; type: functional
[6] = target: T3, Sodium-dependent serotonin transporter (Rattus norvegicus, UniProt P31652); test: Binding affinity at the serotonin transporter using [125I]RTI-55 in rat caudate membranes.; type: cell membranes
In short: (§1)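 Triplicate incubation 18–24 h at 4 °C, then filtration over PEI-presoaked GF/B filters. Eight-point inhibition curves (90–10% of control) give the IC50.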

[7] = target: T1, Sodium-dependent dopamine transporter; test: Binding affinity was determined at the dopamine transporter labeled with radioligand [125 I] RTI-55
In short: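 Incubated in triplicate 18–24 h at 4 °C to equilibrium. Filtered over PEI-presoaked GF/B filters. Eight-point inhibition curves spanning 90% to 10% of control. IC50 reported.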

[8] = target: T3, Sodium-dependent serotonin transporter; test: Binding affinity was determined at the Serotonin transporter labeled with radioligand [125 I] RTI-55; in short: as §1
[9] = target: T1, Sodium-dependent dopamine transporter; test: Binding affinity was determined at the dopamine transporter labeled with radioligand [125 I] RTI-55 in nonstandard conditions
In short: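 Run on rat caudate synaptosomes in Krebs-phosphate buffer with 1 mg/mL BSA. Drug preincubated 60 min at 25 °C, then 10 pM [125I]RTI-55 added for 20 min at 25 °C. Filtered over PEI-presoaked GF/B filters. Nonspecific binding defined with 1 μM GBR 12909. Mean ± SD of three independent experiments.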

[10] = target: T1, Sodium-dependent dopamine transporter; test: Reuptake inhibition was determined at the dopamine transporter labeled with radioligand [3H]dopamine in nonstandard conditions on brain membranes obtained from rat; type: functional, Membrane
In short: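 Synaptosomes preincubated with drug 60 min at 25 °C in Krebs-phosphate buffer with 1 mg/mL BSA. 5 nM [3H]DA then added for 20 min at 25 °C. Nonspecific uptake defined with 1 μM GBR 12909. Stopped by filtration. Mean ± SD of three independent experiments.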

[11] = Sigma receptor binding was determined by labeling with radioligand [3H](+)-pentazocine on frozen membranes obtained from frozen guinea pig brain

T3 sequence (P31652 whole entry): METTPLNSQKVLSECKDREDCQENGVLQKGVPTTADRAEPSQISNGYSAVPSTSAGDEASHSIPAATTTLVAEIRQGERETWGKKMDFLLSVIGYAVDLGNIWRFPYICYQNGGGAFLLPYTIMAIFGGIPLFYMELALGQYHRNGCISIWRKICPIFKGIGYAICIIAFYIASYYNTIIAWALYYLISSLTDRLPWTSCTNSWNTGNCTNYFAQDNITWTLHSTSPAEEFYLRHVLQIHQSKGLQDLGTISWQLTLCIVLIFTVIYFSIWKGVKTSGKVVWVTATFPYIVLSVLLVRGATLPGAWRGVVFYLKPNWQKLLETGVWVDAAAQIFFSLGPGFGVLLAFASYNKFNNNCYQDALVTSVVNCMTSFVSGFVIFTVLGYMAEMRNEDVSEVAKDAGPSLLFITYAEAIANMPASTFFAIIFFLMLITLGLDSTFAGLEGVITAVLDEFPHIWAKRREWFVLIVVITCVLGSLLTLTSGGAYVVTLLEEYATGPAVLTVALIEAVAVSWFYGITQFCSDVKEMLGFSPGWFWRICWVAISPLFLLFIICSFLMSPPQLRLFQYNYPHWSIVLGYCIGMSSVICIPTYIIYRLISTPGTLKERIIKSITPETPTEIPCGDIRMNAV
Chain of Sodium-dependent dopamine transporter (Rattus norvegicus) (P23977 whole entry): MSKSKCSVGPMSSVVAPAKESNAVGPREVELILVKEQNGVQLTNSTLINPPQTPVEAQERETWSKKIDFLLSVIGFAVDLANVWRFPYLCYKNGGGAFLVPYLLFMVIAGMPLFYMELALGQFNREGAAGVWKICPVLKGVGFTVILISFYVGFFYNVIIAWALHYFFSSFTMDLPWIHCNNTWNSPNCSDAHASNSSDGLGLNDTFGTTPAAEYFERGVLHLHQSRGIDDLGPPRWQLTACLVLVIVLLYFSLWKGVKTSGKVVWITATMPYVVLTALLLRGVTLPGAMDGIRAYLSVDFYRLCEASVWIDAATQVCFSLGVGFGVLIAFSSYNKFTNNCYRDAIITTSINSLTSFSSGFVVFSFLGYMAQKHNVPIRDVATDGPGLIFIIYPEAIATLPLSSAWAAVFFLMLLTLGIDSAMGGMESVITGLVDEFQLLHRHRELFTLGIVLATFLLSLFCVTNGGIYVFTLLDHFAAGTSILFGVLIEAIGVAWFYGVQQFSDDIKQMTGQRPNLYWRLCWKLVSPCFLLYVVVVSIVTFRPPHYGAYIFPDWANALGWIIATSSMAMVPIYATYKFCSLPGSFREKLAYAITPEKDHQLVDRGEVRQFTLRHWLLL
T2 sequence (P23977 whole entry, looked up): as the sequence (P23977 whole entry) above
T2 sequence (P31652 whole entry, looked up): as the sequence (P31652 whole entry) above
T1 sequence (P23977 whole entry): as the sequence (P23977 whole entry) above

Row | Structure (SMILES) | IC50 [1] | IC50 [2] | Ratio [3] | Ratio [4] | Ratio [5] | IC50 [6] | IC50 [7] | IC50 [8] | IC50 [9] | IC50 [10] | IC50 [11]
1 | c1ccc(C(OCCN2CCN(Cc3cnc4ccccc4c3)CC2)c2ccccc2)cc1 | 111 nM | 72 nM | 27 | 16 | 1.5 | 1160 nM | – | – | – | – | –
2 | Fc1ccc(C(OCCN2CCN(Cc3cccc4ccccc34)CC2)c2ccc(F)cc2)cc1 | 312 nM | 31 nM | < 1 | 8 | 10.1 | 243 nM | – | – | – | – | –
3 | c1ccc(C(OCCN2CCN(CCCc3nc4ccccc4[nH]3)CC2)c2ccccc2)cc1 | 17 nM | 23 nM | 39 | 13 | 0.7 | 309 nM | – | – | – | – | –
4 | Fc1ccc(C(OCCN2CCN(CCCc3nc4ccccc4[nH]3)CC2)c2ccc(F)cc2)cc1 | 8.1 nM | 2.5 nM | 9 | 11 | 3.2 | 28 nM | – | – | – | – | –
5 | Fc1ccc(C(OCCN2CCN(CCCc3cccs3)CC2)c2ccc(F)cc2)cc1 | 6.1 nM | – | 55 | 32 | 1.8 | – | 3.3 nM | 105 nM | – | – | –
6 | C(=C\c1cccs1)/CN1CCN(CCOC(c2ccccc2)c2ccccc2)CC1 | 10 nM | 6.4 nM | 200 | 184 | 1.6 | 1170 nM | – | – | – | – | –
7 | Fc1ccc(C(OCCN2CCN(Cc3nc4ccccc4[nH]3)CC2)c2ccc(F)cc2)cc1 | 20 nM | 15 nM | 40 | 17 | 1.3 | 256 nM | – | – | – | – | –
8 | Fc1ccc(C(OCCN2CCN(C/C=C/c3cccs3)CC2)c2ccc(F)cc2)cc1 | 13 nM | – | 29 | 40 | 5.9 | – | 2.2 nM | 88 nM | – | – | –
9 | Fc1ccc(C(OCCN2CCN(C/C=C/c3cccnc3)CC2)c2ccc(F)cc2)cc1 | 14.5 nM | – | 46 | 25 | 1.1 | – | 13.6 nM | 334 nM | – | – | –
10 | c1ccc(C(OCCN2CCN(CCCc3ccco3)CC2)c2ccccc2)cc1 | 8.5 nM | 6.5 nM | 300 | 234 | 1.3 | 1520 nM | – | – | – | – | –
11 | c1ccc(C(OCCN2CCN(Cc3ccc4ccccc4n3)CC2)c2ccccc2)cc1 | 192 nM | 199 nM | 21 | 10 | 1 | 1990 nM | – | – | – | – | –
12 | Fc1ccc(C(OCCN2CCN(CCCc3ccco3)CC2)c2ccc(F)cc2)cc1 | 7.9 nM | – | 52 | 35 | 1.3 | – | 5.9 nM | 204 nM | – | – | –
13 | c1ccc(C(OCCN2CCN(Cc3cccc4ccccc34)CC2)c2ccccc2)cc1 | 406 nM | 114 nM | < 1 | 3 | 3.6 | 336 nM | – | – | – | – | –
14 | C(=C\c1cccnc1)/CN1CCN(CCOC(c2ccccc2)c2ccccc2)CC1 | 64 nM | 44 nM | 57 | 61 | 1.5 | 2760 nM | – | – | – | – | –
15 | Fc1ccc(C(OCCN2CCN(Cc3cc4ccccc4s3)CC2)c2ccc(F)cc2)cc1 | 34 nM | 4.1 nM | 36 | 121 | 8.3 | 495 nM | – | – | – | – | –
16 | c1ccc(C(OCCN2CCN(CCCc3cccs3)CC2)c2ccccc2)cc1 | 9.7 nM | 5.2 nM | 205 | 162 | 1.9 | 842 nM | – | – | – | – | –

Row | Structure (SMILES) | IC50 [1] | IC50 [2] | Ratio [3] | Ratio [4] | Ratio [5] | IC50 [6] | IC50 [7] | IC50 [8] | IC50 [9] | IC50 [10] | IC50 [11]
17 | c1ccc(C(OCCN2CCN(Cc3cc4ccccc4o3)CC2)c2ccccc2)cc1 | 22 nM | 17 nM | 136 | 110 | 1.3 | 1890 nM | – | – | 43.6 nM | 31 nM | –
18 | C(=C\c1ccco1)/CN1CCN(CCOC(c2ccccc2)c2ccccc2)CC1 | 9.6 nM | 5 nM | 281 | 367 | 1.9 | 1840 nM | – | – | – | – | –
19 | c1ccc(CCCN2CCN(CCOC(c3ccccc3)c3ccccc3)CC2)cc1 | – | – | – | – | – | – | – | – | – | – | 17 nM
20 | Fc1ccc(C(OCCN2CCN(Cc3ccc4ncccc4c3)CC2)c2ccc(F)cc2)cc1 | – | 62 nM | – | 9 | 1.2 | 551 nM | – | – | – | – | –
21 | Fc1ccc(C(OCCN2CCN(Cc3ccc4ccccc4n3)CC2)c2ccc(F)cc2)cc1 | 106 nM | 56 nM | 3 | < 1 | 1.9 | 51 nM | – | – | – | – | –
22 | c1ccc(C(OCCN2CCN(Cc3nc4ccccc4[nH]3)CC2)c2ccccc2)cc1 | 37 nM | 46 nM | 110 | 41 | 0.8 | 1880 nM | – | – | – | – | –
23 | Fc1ccc(C(OCCN2CCN(Cc3cc4ccccc4[nH]3)CC2)c2ccc(F)cc2)cc1 | 13 nM | 0.7 nM | 39 | 163 | 18.6 | 119 nM | – | – | 2.94 nM | 1.86 nM | –
24 | c1ccc(C(OCCN2CCN(Cc3cc4ccccc4[nH]3)CC2)c2ccccc2)cc1 | 8.8 nM | 1.1 nM | 241 | 619 | 8 | 668 nM | – | – | 2.19 nM | 2.62 nM | –
25 | Fc1ccc(C(OCCN2CCN(CCCc3cccnc3)CC2)c2ccc(F)cc2)cc1 | 20 nM | – | 321 | 175 | 1.3 | – | 16 nM | 2800 nM | – | – | –
26 | Fc1ccc(C(OCCN2CCN(Cc3cnc4ccccc4c3)CC2)c2ccc(F)cc2)cc1 | 74 nM | 16 nM | 12 | 30 | 4.6 | 485 nM | – | – | – | – | –
27 | c1ccc(C(OCCN2CCN(Cc3ccc4ncccc4c3)CC2)c2ccccc2)cc1 | 140 nM | 190 nM | 12 | 4 | 0.7 | 845 nM | – | – | – | – | –
28 | c1ccc(C(OCCN2CCN(Cc3cc4ccccc4s3)CC2)c2ccccc2)cc1 | 19 nM | 18 nM | 184 | 131 | 1.1 | 2420 nM | – | – | – | – | –
29 | Fc1ccc(C(OCCN2CCN(Cc3ccc4ccccc4c3)CC2)c2ccc(F)cc2)cc1 | 30 nM | 8 nM | 20 | 39 | 3.8 | 312 nM | – | – | – | – | –
30 | Fc1ccc(C(OCCN2CCN(Cc3cc4ccccc4o3)CC2)c2ccc(F)cc2)cc1 | 18.6 nM | 6.4 nM | 41 | 45 | 2.9 | 286 nM | – | – | 17.8 nM | 12.3 nM | –
31 | c1ccc(C(OCCN2CCN(CCCc3cccnc3)CC2)c2ccccc2)cc1 | 70 nM | 78 nM | 53 | 31 | 0.9 | 2420 nM | – | – | – | – | –
32 | Fc1ccc(C(OCCN2CCN(C/C=C/c3ccco3)CC2)c2ccc(F)cc2)cc1 | 7.2 nM | – | 61 | 62 | 4 | – | – | 109 nM | – | – | –
